Screens as filed in PubChem.
ABCG2 block = inhibitors of human ABCG2 transporter, ABCB1 counter-screen; Q9UNQ0; IgMXP3 cells, JC-1 efflux, flow cytometry; inhibition, % at 6.6 µM; 190,000 compounds, 0.1% hits; AID 1325;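 active = inhibition above 80%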
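System: two drug-resistant human cell lines, ABCG2 and ABCB1; controls: nicardipine high and DMSO low controls; times: 10 min exposure at 25 °C with rotation, no wash; detection: flow cytometry of retained JC-1 fluorescence; read-out basis: percent efflux inhibition, scaled nicardipine 100% to DMSO 0%; doses: one concentration, 6.6 µM final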
ABCB1 block = human ABCB1 inhibition, ABCG2 as counter-screen | inhibition, % at 6.6 µM | CCRF-Adr cells, JC-1 efflux, flow cytometry | 190,000 compounds, 0.067% hits | AID 1326 | P08183; in the data active = inhibition above about 40%;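 also: higher value means more JC-1 retained so stronger ABCB1 efflux block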
L major viab = reduces viability of Leishmania major promastigotes. AID 1063. 200,000 compounds, 9% hits. inhibition, % at 10 µM. resazurin fluorescence viability;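 also: promastigotes grown with compound for 44 hours at 28 °C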
PKD1 kinase inh = inhibitors of human PKD1 kinase; Q15139; PKD1 kinase fluorescence polarization assay; inhibition, % (no concentration beside the values); 200,000 compounds, 0.056% hits; AID 797
Target sequence (Q15139 whole entry, looked up): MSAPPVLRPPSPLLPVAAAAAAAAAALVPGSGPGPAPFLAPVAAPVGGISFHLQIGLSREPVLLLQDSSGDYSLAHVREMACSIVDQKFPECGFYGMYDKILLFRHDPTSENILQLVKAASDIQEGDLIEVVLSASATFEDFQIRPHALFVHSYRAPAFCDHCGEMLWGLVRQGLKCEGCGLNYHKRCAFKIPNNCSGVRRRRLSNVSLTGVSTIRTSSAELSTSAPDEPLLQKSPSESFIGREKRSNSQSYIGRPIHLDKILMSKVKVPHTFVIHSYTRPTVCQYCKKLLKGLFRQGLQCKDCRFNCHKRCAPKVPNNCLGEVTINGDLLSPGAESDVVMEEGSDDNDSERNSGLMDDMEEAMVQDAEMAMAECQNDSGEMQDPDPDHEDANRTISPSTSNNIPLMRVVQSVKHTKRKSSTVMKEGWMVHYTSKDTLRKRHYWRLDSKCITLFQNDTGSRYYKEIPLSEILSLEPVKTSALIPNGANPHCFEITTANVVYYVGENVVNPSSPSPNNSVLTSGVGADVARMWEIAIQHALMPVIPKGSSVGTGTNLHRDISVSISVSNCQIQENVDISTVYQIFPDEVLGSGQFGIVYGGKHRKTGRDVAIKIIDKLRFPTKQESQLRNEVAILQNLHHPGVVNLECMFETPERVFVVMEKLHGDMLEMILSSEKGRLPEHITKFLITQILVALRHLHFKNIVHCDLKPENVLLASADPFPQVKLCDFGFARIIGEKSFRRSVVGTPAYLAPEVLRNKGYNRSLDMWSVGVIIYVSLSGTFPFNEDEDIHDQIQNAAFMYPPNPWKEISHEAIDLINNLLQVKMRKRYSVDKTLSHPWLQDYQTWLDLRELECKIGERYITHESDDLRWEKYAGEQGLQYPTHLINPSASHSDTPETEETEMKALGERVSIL
Avidin fluor = compound fluoresces at 488/530 nm on avidin beads | fluorescence (KMESF) at 10 µM | compound fluorescence 488/530 nm, flow cytometry; stronger effect = higher value | 220,000 compounds, 0.38% hits; in the data active = fluorescence above about 47
GSH bead fluor = compound fluoresces at 488/530 nm on GSH beads; GSH beads flow cytometry, compound fluorescence 488/530 nm; stronger effect = higher value; fluorescence (KMESF) at 10 µM; 190,000 compounds, 0.25% hits; AID 1776; in the data active = fluorescence above about 89;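 also: glutathione beads carrying GST-tagged Bcl family fusion proteins plus one bare bead set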
Of the large screens only hits and unclear results are named; the others gave an inactive call. Shown is part of a subset that was picked to be rich in hits. Rule as the data show it, unless noted: active = inhibition above about 50%; inactive = the rest.

CCn1c2ccccc2c2cc(NC(=O)CSc3nnc(-c4cccc(OC)c4)n3N)ccc21	none
Cc1nn(C)c(C)c1NC(=O)CC12CC3CC(CC(C3)C1)C2	none
CCOC(=O)C1(Cc2ccccc2)CCN(Cc2cccc3c2OCO3)CC1	L major viab 66
COc1ccc(CCNC(=O)CSc2nc3[nH]ncc3c(=O)n2-c2ccc(C)c(Cl)c2)cc1OC	none
Cc1ccc(C)c(NC(=O)C2C(c3ccccc3)C2(Cl)Cl)c1 (centres undefined)	none
CC1CN(CCCSc2ccc(Cl)cc2)CC(C)O1 (centres undefined)	L major viab 85.2
COc1ccc(Oc2nc(OC)cc(OC)n2)cc1	none
CCOc1cc(/C=N/O)ccc1OS(=O)(=O)c1ccc(C)cc1	none
O=C(NC(=S)Nc1ccc2cn[nH]c2c1)c1ccccc1	none
Cn1cnnc1SCC(=O)NNC(=O)c1ccc(Cl)cc1	none
CCc1nn(CCCC(=O)N2CCc3ccccc3C2)c(=O)c2cc3occc3n12	none
CC(=O)Nc1ccc(S(=O)(=O)N2CCC(NC(C)=O)(c3cccc(F)c3)CC2)cc1	none
CCn1c(=O)c([N+](=O)[O-])c(NCCc2ccccc2)c2ccccc21	L major viab 100.2
Cc1ccc(C(=O)NC(=S)Nc2ccc(CN3CCCCC3)cc2)c(C)c1	L major viab 73.3
COC(=O)NCC(c1ccco1)N1CCN(c2ccccc2)CC1 (centres undefined)	none
COc1ccccc1-c1cc(C(F)(F)F)nc(S(C)(=O)=O)n1	GSH bead fluor 483
COc1ccc(NC(=S)NC2CCCCCC2)c(OC)c1	L major viab 77.0
Cn1c(/C=N/Nc2nc3ccccc3[nH]2)nc2ccccc21	L major viab 101
O=C(N/N=C/c1cc([N+](=O)[O-])ccc1O)C12CC3CC(CC(C3)C1)C2	L major viab 97
CCc1nnc(NC(=O)CSc2nc3ccc(OC)cc3[nH]2)s1	none
O=C(C1=C[C@H](c2ccc3c(c2)OCO3)C[C@H](OCCCCO)O1)N1CCN(Cc2ccc3c(c2)OCO3)CC1	L major viab 51
CN(Cc1ccccc1)c1nc(-c2cccc([N+](=O)[O-])c2)nc2ccccc12	L major viab 91.8
COc1ccc(-c2nnn(CC(=O)N3CCOCC3)n2)cc1	Avidin fluor 79
CCOC(=O)C1=C(C)Nc2ccccc2N=C1NC(=O)/C=C/c1ccc(OC)cc1OC	L major viab 80
C=CCNc1ncnc2c1cnn2-c1ccc(C)cc1C	none
COc1ccc(-c2cc(C(F)F)n3ncc(C(=O)N4CCN5CCCC5C4)c3n2)cc1 (centres undefined)	L major viab 59.5
C=C(C)c1cccc(C(C)(C)NC(=O)NC(c2ccccc2)c2ccc(OC)cc2)c1 (centres undefined)	L major viab 98.2
CC(C(=O)c1ccc(-c2ccccc2)cc1)[n+]1ccccc1 (centres undefined)	none
CCOC(=O)N1CCC(N2Cc3cccc(C(=O)NCc4ccc(OC)cc4)c3C2=O)CC1	L major viab 70.0
c1ccc2sc(NC3=NCN(CCN4CCOCC4)CN3)nc2c1	L major viab 84.0
O=C(NCC(c1cccnc1)N1CCN(c2ccccc2F)CC1)C1CCCCC1 (centres undefined)	L major viab 71.4
O=C(Cn1cnc2ccccc21)N/N=C/C(Br)=C/c1ccccc1	none
O=C(NCC(c1cccnc1)N1CCN(c2ccc(F)cc2)CC1)C1CCCCC1 (centres undefined)	L major viab 73.6
Cc1cc(C)c(CSc2ncnc3nc[nH]c23)c(C)c1	none
CCN1CCN(C(=O)Cn2cnc3sc(C)c(S(=O)(=O)N4CCN(c5ncccn5)CC4)c3c2=O)CC1	none
CNS(=O)(=O)c1cnccc1N1CCN(c2cccc(C(F)(F)F)c2)CC1	L major viab 99
Nc1c2c(nc3sc4c(c13)CCCCC4)CCCCC2	L major viab 62.5
O=C(Cc1cccs1)N1CCCC(c2nc3c(nnn3Cc3cccc(Cl)c3)c(=O)[nH]2)C1 (centres undefined)	none
COc1ccccc1NS(=O)(=O)c1ccc(C)c(NC(=O)c2ccc(S(=O)(=O)N3CCCCCC3)cc2)c1	L major viab 96.9
CN(Cc1cn(C)nc1-c1ccccc1F)CC1CCCCO1 (centres undefined)	none
CCc1ccccc1NC(=S)N(Cc1ccco1)C(C)c1cccs1 (centres undefined)	none
